Columns and labels:
Oryctolagus cuniculus = species: Oryctolagus cuniculus; experiment: Concentration required to relax phenylephrine-precontracted aortic rings by 50% in endothelium denuded rabbit aorta; settings: read-out: ED50 (the source's name)
[1] = biological target: T1, Muscarinic acetylcholine receptor M3 (Rattus norvegicus, UniProt P08483); experiment: Binding affinity to Muscarinic acetylcholine receptor M3 by measuring its ability to displace [3H]N-methylscopolamine binding in rat submandibulary gland
T1 sequence (P08483 whole entry): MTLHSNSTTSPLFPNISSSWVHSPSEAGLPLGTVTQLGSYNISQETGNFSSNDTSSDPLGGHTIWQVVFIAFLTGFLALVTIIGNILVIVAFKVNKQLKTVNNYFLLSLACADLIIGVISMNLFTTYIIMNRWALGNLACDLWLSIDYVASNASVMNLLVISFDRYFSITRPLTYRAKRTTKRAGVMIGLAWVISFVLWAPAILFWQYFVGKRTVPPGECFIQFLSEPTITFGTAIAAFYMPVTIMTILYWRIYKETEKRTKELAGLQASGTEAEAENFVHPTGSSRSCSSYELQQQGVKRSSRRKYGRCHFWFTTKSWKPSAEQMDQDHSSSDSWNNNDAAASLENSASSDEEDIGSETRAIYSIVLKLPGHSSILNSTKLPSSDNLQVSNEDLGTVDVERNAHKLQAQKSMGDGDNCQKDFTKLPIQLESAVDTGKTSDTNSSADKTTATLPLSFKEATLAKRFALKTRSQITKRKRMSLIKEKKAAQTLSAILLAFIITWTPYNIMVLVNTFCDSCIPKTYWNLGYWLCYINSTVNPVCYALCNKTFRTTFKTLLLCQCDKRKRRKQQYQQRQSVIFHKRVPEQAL
In short: (§1)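 Rat submandibulary gland membranes prepared in Na+/Mg2+ HEPES buffer pH 7.4. Incubated 45 min at 30 °C with 0.3 nM [3H]-N-methylscopolamine and test compound (10 nM–10 mM). Nonspecific binding defined with 1 μM (±)-QNB. Pellet obtained by centrifugation and counted by scintillation. Triplicate determinations. Ki derived from IC50 by Cheng–Prusoff.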

[2] = biological target: T2, Muscarinic acetylcholine receptor M2 (Rattus norvegicus, UniProt P10980); experiment: Binding affinity to Muscarinic acetylcholine receptor M2 by measuring its ability to displace [3H]N-methylscopolamine binding in rat heart
T2 sequence (P10980 whole entry): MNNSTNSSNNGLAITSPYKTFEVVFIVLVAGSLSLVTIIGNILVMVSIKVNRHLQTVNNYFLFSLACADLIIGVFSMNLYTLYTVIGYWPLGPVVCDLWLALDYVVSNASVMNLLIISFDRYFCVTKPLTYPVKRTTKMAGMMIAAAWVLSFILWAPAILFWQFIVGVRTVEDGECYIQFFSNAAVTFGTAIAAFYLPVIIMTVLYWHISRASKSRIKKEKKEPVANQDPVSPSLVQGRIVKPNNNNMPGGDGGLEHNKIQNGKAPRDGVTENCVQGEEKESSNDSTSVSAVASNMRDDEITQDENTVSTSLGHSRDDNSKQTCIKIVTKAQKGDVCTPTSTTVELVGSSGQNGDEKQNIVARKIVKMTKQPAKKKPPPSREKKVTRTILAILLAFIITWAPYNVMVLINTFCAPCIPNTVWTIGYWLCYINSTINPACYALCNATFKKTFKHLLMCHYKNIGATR
In short: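 Rat heart ventricle membranes, homogenized in sucrose/TRIS and washed in Na+/Mg2+ HEPES buffer pH 7.4. Nonspecific binding defined with 1 μM (±)-QNB. Bound ligand separated by centrifugation and counted by scintillation. Triplicate determinations. Ki derived from IC50 by Cheng–Prusoff.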

Rattus norvegicus = species: Rattus norvegicus; experiment: Concentration required to relax phenylephrine-precontracted aortic rings by 50% in endothelium intact rat aorta; assay type: functional; settings: read-out: ED50 (the source's name)
In short: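 Endothelium-intact rat aortic rings equilibrated 60 min at 37 °C under 95% O2/5% CO2. Endothelium confirmed by relaxation to 10^-6 M ACh. After washout, rings precontracted with 10^-7 M phenylephrine. Test compound added cumulatively (10^-6–10^-4 M) at 2-min intervals. Each ring used once. ED50 taken from percent phenylephrine response versus concentration.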

[3] = Inhibitory selectivity for Muscarinic receptors M3 and M1
In short: (§2)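 Ratios of Ki values from rat tissue displacement binding. M1 used cerebral cortex with 0.5 nM [3H]pirenzepine. M2 used heart ventricle and M3 used submandibulary gland, both with 0.3 nM [3H]-N-methylscopolamine. All incubations ran 45 min at 30 °C with test compound at 10 nM–10 mM. Ki obtained by Cheng–Prusoff. Three independent experiments.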

[4] = biological target: Muscarinic receptor M1 and M2 (Rattus norvegicus) (UniProt P08482+P10980); experiment: Inhibitory selectivity for Muscarinic receptors M2 and M1; assay type: protein assay
Sequence of Muscarinic receptor M1 and M2 (Rattus norvegicus) (P08482 whole entry, looked up, one chain of several): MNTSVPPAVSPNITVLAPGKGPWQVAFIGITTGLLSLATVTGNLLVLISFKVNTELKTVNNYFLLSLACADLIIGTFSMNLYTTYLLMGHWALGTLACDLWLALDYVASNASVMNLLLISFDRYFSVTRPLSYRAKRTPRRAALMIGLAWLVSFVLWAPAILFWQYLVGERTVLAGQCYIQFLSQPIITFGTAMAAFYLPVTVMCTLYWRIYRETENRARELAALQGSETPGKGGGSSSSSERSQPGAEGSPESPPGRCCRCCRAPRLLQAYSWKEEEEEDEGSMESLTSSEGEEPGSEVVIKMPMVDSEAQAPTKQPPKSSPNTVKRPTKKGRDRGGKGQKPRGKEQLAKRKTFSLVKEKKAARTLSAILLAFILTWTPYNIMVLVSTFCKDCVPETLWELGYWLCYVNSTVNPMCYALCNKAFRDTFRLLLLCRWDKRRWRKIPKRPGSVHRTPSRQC
In short: as §2

[5] = biological target: Muscarinic receptor M2 and M3 (Rattus norvegicus) (UniProt P08483+P10980); experiment: Inhibitory selectivity for Muscarinic receptors M3 and M2; assay type: protein assay
Sequence of Muscarinic receptor M2 and M3 (Rattus norvegicus) (P08483 whole entry, looked up, one chain of several): as the sequence (P08483 whole entry) above
In short: as §2

[6] = biological target: T1, Muscarinic acetylcholine receptor M3; experiment: The compound was evaluated for its ability to inhibit [3H]NMS binding to Muscarinic acetylcholine receptor in submandibular salivary gland; assay type: tissue-based
In short: as §1

SMILES | EC50 (Oryctolagus cuniculus) [µM] | Ki [1] [µM] | Ki [2] [µM] | EC50 (Rattus norvegicus) [µM] | Selectivity ratio [3] | Selectivity ratio [4] | Selectivity ratio [5] | Ki [6] [µM]
C#CCCON=C1CC2CCC(C1)N2C | 15 | 10 | 31.6 | 5.3 | 6.8 | 19 | 0.34 | 
CN1C2CCC1CC(=NO)C2 | 320 | 794 | 39.8 | 53 | 1.4 | 0.74 | 18 | 
O=C1CCCN1CC#CCN1CCCC1 [OXOTREMORINE] |  | 0.398 | 0.2 | 0.044 | 0.63 | 0.32 | 2 | 
C#CC(C)ON=C1CCN(C)CC1 (centres undefined) | 41 | 79.4 | 12.6 | 7.8 | 14 | 2.2 | 6.3 | 
CC#CCON=C1CCN(C)CC1 | 8.7 | 126 | 7.94 | 8.7 | 35 | 2 | 17 | 
C#CC(C)ON=C1CC2CCC(C1)N2C (centres undefined) | 26 | 3.98 | 6.31 | 6.9 | 0.46 | 4.5 | 0.72 | 
CCC#CCON=C1CCN(C)CC1 | 12 | 20 | 15.8 | 6.2 | 5.4 | 4 | 1.4 | 
C#CCCCON=C1CCN(C)CC1 | 13 | 15.8 | 10 | 9.3 | 1.7 | 1.1 | 1.5 | 
C#CCON=C1CCN(C)CC1 | 11 | 20 | 25.1 | 6.8 | 0.42 | 0.59 | 0.72 | 
C#CCCCON=C1CC2CCC(C1)N2C | 6.5 | 10 | 6.31 | 5.9 | 16 | 12 | 1.3 | 
C#CCC(C)ON=C1CC2CCC(C1)N2C (centres undefined) | 23 | 3.16 | 1.58 | 5.4 | 29 | 16 | 1.8 | 
CC#CCON=C1CC2CCC(C1)N2C | 4.8 | 15.8 | 12.6 | 3.4 | 27 | 24 | 1.1 | 20

— ChEMBL document CHEMBL1131062, “Synthesis and pharmacological characterization of O-alkynyloximes of tropinone and N-methylpiperidinone as muscarinic agonists” (J Med Chem, 1998)
